Bioassay records deposited in PubChem BioAssay by several laboratories.
Only some compounds are listed: those with a hit (about 1.9% of all), similar ones and a draw of the others.
Rad51 HR inh – Rad51 (human) homologous recombination inhibition. AID 1385. inhibition, % at 10 µM. hRad51 DNA strand exchange, fluorescence dequenching. 200,000 tested, 0.085% active. Q06609;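 active = inhibition above 40% at the single screening dose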;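 note: 0% = DMSO control wells and 100% = blanks with heterologous ssDNA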
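System: hRad51 filaments on single-stranded DNA; reagent: Fluorescein- and BHQ1-tagged 47-mer duplex; compound dosing: one concentration, 10 µM final; timing: filaments 15 min 37 °C, then compound 30 min; measured by: fluorescein emission 520 nm, excitation 485 nm; benchmarks: per-plate controls and blanks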
ABHD5-PLIN5 inh – blocks binding of human ABHD5 to perilipin-5; inhibition, % at 4 µM; 360,000 tested, 0.78% active; Q00G26+Q8WTS1; Split G. princeps luciferase complementation, luminescence, 4 h; AID 602281;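 active = inhibition above the mean inhibition across every tested compound plus 3 SD, cut at about 22% in these data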;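 note: 0% = DMSO only wells and the 100% control is not disclosed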
Target sequence (Q00G26 whole entry, looked up): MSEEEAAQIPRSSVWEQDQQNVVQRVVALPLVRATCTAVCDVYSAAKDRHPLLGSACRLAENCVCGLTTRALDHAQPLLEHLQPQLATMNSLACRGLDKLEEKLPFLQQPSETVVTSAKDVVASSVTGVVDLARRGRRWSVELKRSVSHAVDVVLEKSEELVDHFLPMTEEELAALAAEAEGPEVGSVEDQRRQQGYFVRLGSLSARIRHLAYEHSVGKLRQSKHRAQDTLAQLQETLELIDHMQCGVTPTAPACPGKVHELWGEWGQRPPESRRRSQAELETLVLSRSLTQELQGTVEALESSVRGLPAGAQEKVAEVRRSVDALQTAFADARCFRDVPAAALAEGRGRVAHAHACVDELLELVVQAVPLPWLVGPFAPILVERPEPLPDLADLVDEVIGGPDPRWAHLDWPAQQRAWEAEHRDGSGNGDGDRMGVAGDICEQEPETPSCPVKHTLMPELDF
Target sequence (Q8WTS1 whole entry, looked up): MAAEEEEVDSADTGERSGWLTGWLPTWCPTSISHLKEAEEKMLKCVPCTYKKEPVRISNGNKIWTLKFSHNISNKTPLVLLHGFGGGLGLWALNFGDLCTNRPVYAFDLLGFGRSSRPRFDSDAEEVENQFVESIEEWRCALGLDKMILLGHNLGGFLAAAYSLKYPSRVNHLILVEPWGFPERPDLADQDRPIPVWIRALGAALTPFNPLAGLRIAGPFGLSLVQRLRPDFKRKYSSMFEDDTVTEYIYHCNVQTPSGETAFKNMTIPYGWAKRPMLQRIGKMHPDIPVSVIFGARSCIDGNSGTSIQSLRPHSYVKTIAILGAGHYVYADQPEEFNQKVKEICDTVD
H9c2 TAG inh – triacylglycerol accumulation inhibition; AID 651582; H9c2 cells, Nile Red lipid (TAG) fluorescence; cells loaded with 200 µM oleic acid; 230,000 tested, 0.66% active; inhibition, % at 12.5 µM;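 active = pattern-corrected inhibition of lipid staining of at least 50% with the nuclear-stain viability signal not falling by more than 50%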;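 note: 0% = DMSO wells and 100% = triacsin C control wells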
GAA850 FXN act – frataxin GAA850 promoter activation; 360,000 tested, 0.56% active; activation, % at 6 µM; HEK293 lucGAA850 FXN promoter luciferase reporter, 24 h; percent of 10 µM SAHA response;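 active = activation above the average of all compounds screened plus 3 SD, cutoff fixed separately per campaign, cut at about 7.5% in these data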;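 note: 0% = DMSO wells and 100% = 10 µM SAHA wells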
HIF activator – HIF pathway transcriptional activation; U2OS HRE-luciferase reporter, luminescence; normalized: DMSO 0%, desferrioxamine 100%; activation, % at 7.5 µM (by protocol); 300,000 tested, 0.32% active; AID 1910;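 active = mean activation of at least 10% of the iron chelator positive control signal, with at least half of replicates also reaching 10%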
Hsp70 act – switches on Hsp70 transcription; 200,000 tested, 0.04% active; HeLa Hsp70 promoter luciferase reporter, luminescence; scaled: vehicle 0, proteasome-inhibitor control 100%; activation, % at 10 µM;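 active = activation above the mean across all tested compounds plus 3 SD, cutoff set per campaign, cut at about 5.5% in these data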;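 note: 100% = MG132 at 30 µM as the positive control and 0% = DMSO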
Starred values were filed as active, the others as inactive; / = no result given; ! = not confirmed by another sample.

SMILES	Rad51 HR inh	ABHD5-PLIN5 inh	H9c2 TAG inh	GAA850 FXN act	HIF activator	Hsp70 act
O=C(NCc1ccccc1)C1CC(=O)N(C2CCCCCC2)C1 (stereo unspecified)	-1.5	-2.5	-2.0	0.7	-0.1	0.0
Cc1occc1C(=O)N/N=C/c1c(O)ccc2ccccc12	/	11.4	/	-4.1	91.4*	/
COc1ccc(OC)c(NC(=O)CCc2nnc3ccc(NCc4ccco4)nn23)c1	/	6.6	/	0.1	17.3*	/
Oc1c(CN2CCc3ccccc3C2)cc(Cl)c2cccnc12	-6.3	-3.4	11.2	-1.5	50.3*	-0.6
CC(C)(C)c1ccc(CSc2nc(N)cc(=O)[nH]2)cc1	/	1.0	/	4.9	2.6	/
CCC(=O)Nc1nnc(S(=O)(=O)N(C)Cc2ccco2)s1	/	11.0	/	2.1	0.2	/
CN(C)CCNc1nc2sc3c(c2c(=O)n1CCc1ccccc1)CCCCC3	-1.1	0.7	79.6*	-0.4	-0.1	/
COc1ccc2nc(-c3ccccn3)[nH]c2c1	/	-4.6	69.9*	4.2	0.3	/
COc1ccccc1C(=O)N(CCC1CCCN1C)c1nc2ccccc2s1 (stereo unspecified)	/	10.2	5.9	-12.2	-2.6	0.1
Cc1cccc(NC(=O)c2nc[nH]c2C(=O)NCCCNC(=O)c2[nH]cnc2C(=O)Nc2cccc(C)c2)c1	/	2.1	84.1*	0.1	/	/
Cc1ccc(OCC(O)CN2CCOCC2)cc1C (stereo unspecified)	/	-4.5	/	0.1	0.2	/
COCCCNC(=O)C[C@H]1C[C@H](C(=O)N2CCOCC2)[C@@]2(CCC3CCCC3)c3[nH]c4cc(-c5ccco5)ccc4c3CCN2C1=O	/	18.2	12.0	2.0	/	/
O=c1c2cc(F)ccc2sn1-c1ccc(F)cc1	/	32.6*	11.8	-3.8	/	/
N#Cc1ccc2sn(-c3ccccc3)c(=O)c2c1	/	34.1*	12.2	0.6	/	/
Cc1ccccc1C(=O)N=c1c(C#N)cc2c(=O)n3cccc(C)c3nc2n1Cc1ccco1	/	/	/	/	0.6	0.5
CCOC(=O)CN1C(=O)S/C(=C\c2ccc(-c3ccc(C(=O)O)c(Cl)c3)o2)C1=O	/	1.6	-6.8	2.0	-1.8	/
O=C(COC(=O)Cn1cnc2ccccc21)Nc1ccc(Br)cc1	/	8.1	-6.0	0.3	/	/
CCOc1ccc(Cn2nnc(-c3ccc(S(C)(=O)=O)cc3)n2)cc1OCC	/	-3.5	-16.7	2.7	/	/
O=C(Nc1cccc(S(=O)(=O)N2CCCCC2)c1)c1ccc([N+](=O)[O-])o1	-1.9	-0.2	73.7*	2.1	1.5	0.8
O=C(N/N=C\c1c(O)ccc2ccccc12)c1ccc(O)cc1	/	2.4	37.9	-1.8	34.0*	/
CC(=O)Nc1ccccc1	/	2.5	-7.4	-1.4	/	/
COc1ccc(C(=O)c2ccc([N+](=O)[O-])cc2)c(OC)c1OC	/	-6.0	-26.3	0.1	/	/
O=C(C[C@H]1C[C@H](C(=O)N2CCOCC2)[C@@]2(CCC3CCCC3)c3[nH]c4cc(-c5ccco5)ccc4c3CCN2C1=O)NCCN1CCOCC1	/	16.7	21.1	2.4	/	/
CN(C)CCCNC(=O)c1ccccn1	4.3	6.7	4.1	-0.1	-0.6	-0.1
C/C(=N\NC(=S)NC(C)C)c1ccccc1	11.6	4.2	5.0	1.4	-0.1	/
SMILES	Rad51 HR inh	ABHD5-PLIN5 inh	H9c2 TAG inh	GAA850 FXN act	HIF activator	Hsp70 act
Cc1cc(C)c2nc(NNC(=O)c3ccc(S(=O)(=O)N4CC(C)CC(C)C4)cc3)sc2c1 (stereo unspecified)	-3.9	29.0*	-9.8	-0.5	5.1	-0.2
Cc1ccc(CNC(=O)[C@H]2O[C@@H](n3cnc4c(N)ncnc43)[C@H](O)[C@@H]2O)o1	/	-2.7	/	/	/	/
CC(C)=CCC/C(C)=C/CNC(=O)C[C@H]1C[C@H](C(=O)N2CCOCC2)[C@@]2(CCC3CCCC3)c3[nH]c4cc(-c5ccco5)ccc4c3CCN2C1=O	/	8.2	62.0*	0.0	/	/
Cc1ccc(-c2ccc(=O)n(CC(=O)NCc3ccc(F)cc3)n2)cc1	50.3*	2.0	-11.6	0.8	0.2	0.5
O=C(COc1ccccc1)NS(=O)(=O)c1ccccc1	/	-5.4	/	0.9	1.6	/
Cc1ccc2nc(SCC(=O)O)nc(C)c2c1	-0.2	22.4*	/	2.7	0.2	-0.2
Cc1ccccc1NC(=O)CCS(=O)(=O)c1cccc2nonc12	/	7.7	/	0.3	-0.6	/
COc1ccc(OC)c(NC(=O)c2cnc3n(c2=O)CCS3)c1	10.6	5.7	-3.3	2.4	-0.1	-0.2
Cc1ccc(Nc2nc(CSc3nnc(-c4ccncc4)n3C)cs2)cc1	-3.9	7.4	/	6.4	257.7*	-0.1
Cn1c(=O)c2cc(NC(=O)NCc3ccc(Cl)cc3Cl)ccc2n1Cc1ccc(F)cc1	/	2.4	-19.6	-2.9	/	/
Cc1cc(C)c2c(=N)c3ccccc3n(CCCCCCCCn3c4ccccc4c(=N)c4c(C)cc(C)nc43)c2n1	/	10.1	53.1*	1.3	/	/
CC(Sc1nnc(-c2ccco2)n1N)C(=O)NCc1ccc2c(c1)OCO2 (stereo unspecified)	/	8.6	-30.5	2.9	/	/
CCOC(=O)/C=C/C(=O)Nc1cc(S(=O)(=O)Nc2ccc(OC)cc2)ccc1N1CCOCC1	/	22.4*	29.7	-3.8	/	/
COc1ccc(OC)c(C2=Nn3c(nnc3-c3cc(C)[nH]n3)SC2)c1	/	-7.7	6.4	1.0	58.3*	/
C=CCOc1c(/C=N\NC(N)=O)cccc1OC	18.4	0.4	0.8	-0.2	-0.4	/
O=C(N/N=C/c1c(O)ccc2ccccc12)Nc1ccccc1	/	/	/	/	0.2	/
CCOC(=O)c1c(S(=O)(=O)N2CCC(C)CC2)c(C)n(C)c1C	/	-0.9	/	1.8	44.0*	/
CCN1/C(=C/c2ccc3ccccc3[n+]2CCCS(=O)(=O)[O-])C=Cc2cc(C)ccc21	/	13.2	/	-0.8	-2.0	/
CC(/C=C/c1ccco1)=N/NC(=O)c1ccccc1Cl	-21.9	22.1*	0.1	4.5	2.9	-0.3
O=C(Nc1cc(C(F)(F)F)ccc1N1CCOCC1)C1=NN(c2ccccc2)C(=O)CC1	/	-0.9	/	2.4	-0.2	/
CC1(C(=O)NS(=O)(=O)c2cccc(OC(F)F)c2)CCN1C(=O)Cc1ccsc1 (stereo unspecified)	/	0.5	-9.0	-0.3	/	/
O=C(NCc1cccs1)C1CC(=O)N(C2CCCC2)C1 (stereo unspecified)	8.5	-4.1	/	-2.0	213.6*	-0.5
COc1ccc(C(=O)COC(=O)c2cc(=O)c3ccccc3o2)c(OC)c1	/	-1.1	2.2	0.6	/	/
